Assay results taken from ChEMBL document CHEMBL3102812 (J Med Chem, 2013).
≈ marks a conversion by molar mass, not a printed value. Calls of active or inactive are those of the source. The calls are words filed in the database; no cut-off is given here.

What was measured:
Trypanosoma cruzi [1] = assay: Antitrypanosomal activity against Trypanosoma cruzi Tulahuen 6 infected in Swiss mouse assessed as reduction in blood parasitemia at 20 mg/kg, po qd administered on day 8 post-infection for 10 days by microscopic analysis; assay type: functional, organism-based; design: dose 20 mg/kg
Method in brief: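 Infected Swiss mice dosed orally at 20 mg/kg once daily for up to 10 days starting day 8 pi; blood parasitemia followed by microscopy throughout dosing, scored as cleared or not during the dosing period.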

Mus musculus = assay: Toxicity in Swiss mouse at 20 mg/kg, po; conditions: in vivo
[2] = Kinetic aqueous solubility of the compound in phosphate buffer at pH 2 by nephelometric analysis; conditions: for solubility kinetic: phosphate buffer
Trypanosoma cruzi [3] = assay: Antitrypanosomal activity against Trypanosoma cruzi Tulahuen 6 amastigotes infected in rat L6 cells after 96 hrs by colorimetric method; assay type: functional, organism-based; conditions: Tulahuen 6, L6, 96 h
[4] = Partition coefficient, log D of the compound at pH 7.4 by chromatographic method; conditions: octanol/water
Cytochrome P450 3A4 = Cytochrome P450 3A4 (Homo sapiens, UniProt P08684); assay: Inhibition of CYP3A4 in human liver microsomes assessed as 6beta-hydroxylation of testosterone
[5] = Kinetic aqueous solubility of the compound in phosphate buffer at pH 6.5 by nephelometric analysis

Sequence of Cytochrome P450 3A4 (P08684 whole entry): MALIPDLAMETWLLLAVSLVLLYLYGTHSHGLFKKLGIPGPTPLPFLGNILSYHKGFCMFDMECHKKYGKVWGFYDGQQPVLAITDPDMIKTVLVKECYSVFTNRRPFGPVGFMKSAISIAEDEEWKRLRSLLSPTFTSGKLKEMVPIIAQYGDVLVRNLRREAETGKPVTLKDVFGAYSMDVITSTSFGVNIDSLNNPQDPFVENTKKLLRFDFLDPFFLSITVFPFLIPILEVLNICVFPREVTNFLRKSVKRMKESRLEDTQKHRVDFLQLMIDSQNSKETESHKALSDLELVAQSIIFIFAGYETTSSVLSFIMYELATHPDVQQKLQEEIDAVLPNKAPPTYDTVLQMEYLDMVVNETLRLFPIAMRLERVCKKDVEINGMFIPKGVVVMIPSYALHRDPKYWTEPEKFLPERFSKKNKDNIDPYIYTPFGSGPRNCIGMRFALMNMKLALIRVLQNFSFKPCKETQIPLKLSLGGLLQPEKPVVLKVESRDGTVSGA

| SMILES | Activity (Trypanosoma cruzi [1]) | Activity (Mus musculus) | Kinetic solubility ([2]; buffer) | IC50 (Trypanosoma cruzi [3]) | chromatographic logD [4] | IC50 (Cytochrome P450 3A4) | solubility kinetic [5] | solubility kinetic [2] |
| --- | --- | --- | --- | --- | --- | --- | --- | --- |
| N#Cc1ccc(C(O)(c2ccc(C(F)(F)F)cc2)c2cccnc2)cc1 (configuration not stated) | Active | Non-toxic | – | – | – | – | – | – |
| O=C(C(c1ccc(Cl)cc1)c1cccnc1)N1CCN(c2ccc(C(F)(F)F)cn2)CC1 (configuration not stated) | – | Non-toxic | 25 µg/mL | 12 nM | 4.2 | 7000 nM | 3.1 µg/mL (≈ 6.73 µM) | – |
| CC(C)(C)CC(=O)N1CCC(N(c2ccc(Cl)cc2)c2cccnc2)CC1 | – | – | – | – | 4.2 | – | 6.3 µg/mL (≈ 16.3 µM) | > 100 µg/mL |
| Cc1ccccc1CN1CCC(N(c2ccc(C(F)(F)F)cc2)c2cccnc2)CC1 | – | – | – | – | > 5.3 | – | 3.1 µg/mL (≈ 7.29 µM) | > 100 µg/mL |
| N#Cc1ccc(C(c2cccnc2)N2CCC(NC(=O)c3c(F)cccc3F)CC2)cc1 (configuration not stated) | inactive | Non-toxic | – | 19 nM | – | – | – | – |
| N#Cc1ccc(C(C(=O)N2CCN(c3ccc(C(F)(F)F)cn3)CC2)c2cccnc2)cc1 (configuration not stated) | – | Non-toxic | – | 12 nM | 3.5 | > 20000 nM | 6.3 µg/mL (≈ 14 µM) | 50 µg/mL (≈ 111 µM) |
| N#Cc1ccc(C(O)(c2ccc(C(F)(F)F)cc2)c2cccnc2)c(F)c1 (configuration not stated) | Active | Non-toxic | – | – | – | – | – | – |
| FC(F)(F)c1ccc(N(c2cncnc2)C2CCN(c3ccc(C(F)(F)F)cn3)CC2)cc1 | – | Non-toxic | – | 5 nM | 4.9 | 6300 nM | < 1.6 µg/mL | 12.5 µg/mL (≈ 26.7 µM) |
| CS(=O)(=O)c1ccc(N2CCN(C(=O)C(c3ccc(Cl)cc3)c3cccnc3)CC2)cc1 (configuration not stated) | – | Non-toxic | – | 2 nM | 3 | 4000 nM | 6.3 µg/mL (≈ 13.4 µM) | > 100 µg/mL |
| CS(=O)(=O)c1ccc(N2CCN(C(=O)C(c3ccc(C#N)cc3)c3cccnc3)CC2)cc1 (configuration not stated) | – | Non-toxic | – | 24 nM | 2.4 | > 20000 nM | 3.1 µg/mL (≈ 6.73 µM) | 25 µg/mL (≈ 54.3 µM) |
| N#Cc1ccc(N(c2cccnc2)C2CCN(c3ccc(C(F)(F)F)cc3)CC2)cc1 | – | Non-toxic | – | 3 nM | 4.7 | – | < 1.6 µg/mL | 25 µg/mL (≈ 59.2 µM) |
| O=C(C(c1ccc(Cl)cc1)c1cccnc1)N1CCN(c2ccc(C(F)(F)F)nc2)CC1 (configuration not stated) | – | Non-toxic | – | 8 nM | 3.7 | > 20000 nM | 6.3 µg/mL (≈ 13.7 µM) | 50 µg/mL (≈ 108 µM) |
| O=C([C@H](c1ccc(Cl)cc1)c1cccnc1)N1CCN(c2ccc(C(F)(F)F)cc2)CC1 | – | – | – | – | 4.5 | 17000 nM | 1.6 µg/mL (≈ 3.48 µM) | > 100 µg/mL |
| FC(F)(F)c1ccc(N(c2cccnc2)C2CCN(c3ccc(Cl)cc3)CC2)cc1 | – | – | – | – | > 5.3 | – | < 1.6 µg/mL | > 100 µg/mL |
| N#Cc1ccc(C(C(=O)N2CCN(c3ccc(C(F)(F)F)nc3)CC2)c2cccnc2)cc1 (configuration not stated) | – | – | – | – | 3 | > 20000 nM | 25 µg/mL (≈ 55.4 µM) | > 100 µg/mL |
| N#Cc1ccccc1N1CCC(N(c2ccc(C(F)(F)F)cc2)c2cccnc2)CC1 | – | – | – | – | 4.9 | 5200 nM | < 1.6 µg/mL | > 100 µg/mL |
| N#Cc1ccc(C(C(=O)N2CCN(c3ccc(C(F)(F)F)cc3)CC2)c2cccnc2)cc1 (configuration not stated) | – | Non-toxic | – | 12 nM | 3.8 | > 20000 nM | 3.1 µg/mL (≈ 6.88 µM) | > 100 µg/mL |
| FC(F)(F)c1ccc(N2CCC(N(c3ccc(C(F)(F)F)cc3)c3cccnc3)CC2)cc1 | – | – | – | 17 nM | – | – | – | – |
| CS(=O)(=O)c1ccc(N2CCC(N(c3ccc(C#N)cc3)c3cccnc3)CC2)cc1 | – | Non-toxic | – | 2 nM | 3 | 12000 nM | < 1.6 µg/mL | 25 µg/mL (≈ 57.8 µM) |
